Measured values reported in ChEMBL document CHEMBL1140162, “3-amino-7-phthalazinylbenzoisoxazoles as a novel class of potent, selective, and orally available inhibitors of p38alpha mitogen-activated protein kinase” (J Med Chem, 2008).
Each block holds one compound with its values, some of them ahead of it.

Legend:
[1] = molecular target: T1, Mitogen-activated protein kinase 14 (Homo sapiens, UniProt Q16539); test: Inhibition of human recombinant GST-tagged p38alphaMAPK-induced ATF2 phosphorylation
THP-1 = test: Inhibition of LPS-induced TNFalpha production in human THP1 cells after 3 hrs; assay type: functional, cell-based; conditions: THP-1, 3 h
Blood = test: Inhibition of TNF-induced IL8 production in human whole blood; assay type: functional, tissue-based
Cytochrome P450 3A4 = Cytochrome P450 3A4 (Homo sapiens, UniProt P08684); test: Inhibition of CYP3A4 in human liver microsomes; assay type: ADME, Microsome
Cytochrome P450 2D6 = Cytochrome P450 2D6 (Homo sapiens, UniProt P10635); test: Inhibition of CYP2D6; assay type: ADME
[2] = molecular target: T2, Mast/stem cell growth factor receptor Kit (Homo sapiens, UniProt P10721); test: Inhibition of c-KIT
[3] = molecular target: T3, Nuclear receptor subfamily 1 group I member 2 (Homo sapiens, UniProt O75469); test: Activation of human PXR
T3 sequence (O75469 whole entry): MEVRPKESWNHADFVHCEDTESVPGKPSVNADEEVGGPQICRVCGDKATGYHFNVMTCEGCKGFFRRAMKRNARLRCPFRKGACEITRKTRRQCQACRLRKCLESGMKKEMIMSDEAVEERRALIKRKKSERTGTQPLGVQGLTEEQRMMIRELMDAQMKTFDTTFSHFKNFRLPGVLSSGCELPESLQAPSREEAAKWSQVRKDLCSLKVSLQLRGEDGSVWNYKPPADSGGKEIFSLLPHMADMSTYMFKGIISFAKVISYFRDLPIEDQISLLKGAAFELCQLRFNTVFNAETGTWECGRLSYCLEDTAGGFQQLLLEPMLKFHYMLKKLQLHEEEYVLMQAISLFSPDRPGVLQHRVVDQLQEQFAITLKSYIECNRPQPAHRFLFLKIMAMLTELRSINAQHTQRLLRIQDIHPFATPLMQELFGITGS

[4] = molecular target: Voltage-gated inwardly rectifying potassium channel KCNH2 (Homo sapiens, UniProt Q12809); test: Inhibition of human ERG by manual electrophysiology
Rattus norvegicus [5] = test: Antiinflammatory effect in po dosed collagen-induced arthritis Lewis rat model assessed as inhibition of paw swelling administered once a day for 7 days; assay type: functional
Summary of the method: (§1)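 Lewis rats immunized intradermally with porcine type II collagen in incomplete Freund's adjuvant; dosing oral, once daily for 7 days from disease onset (days 10-12), vehicle 1% Tween-80 in Oraplus pH 2.2, doses 0.03-3.0 mg/kg. Paw diameter measured daily days 0-7; area under swelling curve used for percent inhibition versus vehicle; n = 8 rats/group. Exposure values interpolated.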

Rattus norvegicus [6] = test: AUC (0 to 24 hrs) in po dosed collagen-induced arthritis Lewis rat model; assay type: ADME, organism-based; set-up: time < 24 hr, route oral; conditions: in vivo; summary of the method: as §1
Rattus norvegicus [7] = test: Cmax in po dosed collagen-induced arthritis Lewis rat model; assay type: ADME, organism-based; set-up: route oral; conditions: in vivo; summary of the method: as §1
[8] = Concentration of drug level in po dosed collagen-induced arthritis Lewis rat model after 24hrs; assay type: ADME, organism-based; conditions: in vivo, read-out: Drug uptake; summary of the method: as §1
[9] = Volume of distribution in Sprague-Dawley rat at 2 mg/kg, iv; assay type: ADME, organism-based; set-up: dose 2 mg/kg, route intravenous; conditions: in vivo
Summary of the method: (§2)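 Sprague-Dawley rats given 2 mg/kg intravenously; clearance, volume of distribution and elimination half-life derived from plasma profile.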

[10] = Elimination half life in Sprague-Dawley rat at 2 mg/kg, iv; assay type: ADME, organism-based; set-up: dose 2 mg/kg, route intravenous; conditions: in vivo; summary of the method: as §2
[11] = Tmax in Sprague-Dawley rat at 10 mg/kg, po; assay type: ADME, organism-based; set-up: dose 10 mg/kg, route oral; conditions: in vivo
Summary of the method: (§3)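 Sprague-Dawley rats dosed orally at 10 mg/kg as a solution in 1% Tween-80 in OralPlus (pH 2.2); bioavailability derived against 2 mg/kg iv dosing.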

Rattus norvegicus [12] = test: Cmax in Sprague-Dawley rat at 10 mg/kg, po; assay type: ADME, organism-based; set-up: dose 10 mg/kg, route oral; conditions: in vivo; summary of the method: as §3
Rattus norvegicus [13] = test: Oral bioavailability in Sprague-Dawley rat at 10 mg/kg; assay type: ADME, organism-based; conditions: in vivo; summary of the method: as §3
[14] = Protein binding in Sprague-Dawley rat plasma; assay type: ADME, cell-free; conditions: read-out: PPB (converted)
Summary of the method: (§4)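 Plasma protein binding in rat or human plasma measured by ultrafiltration.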

[15] = Protein binding in human plasma; assay type: ADME, cell-free; conditions: read-out: PPB (converted); summary of the method: as §4
Liver microsomes [16] = test: Metabolic stability in Sprague-Dawley rat liver microsomes assessed per mg of protein by LCMS in presence of NADPH; assay type: ADME, Microsome
Summary of the method: (§5)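 Test article 1 µM incubated with rat or human liver microsomes (0.1 mg/mL) in 66.67 mM potassium phosphate pH 7.4; NADPH 1 mM started reaction, blank without NADPH; stopped at 10 min with acetonitrile/0.05% formic acid; remaining parent quantified by LCMS; triplicates.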

Liver microsomes [17] = test: Metabolic stability in human liver microsomes assessed per mg of protein by LCMS in presence of NADPH; assay type: ADME, Microsome; summary of the method: as §5
[18] = molecular target: T4, Mitogen-activated protein kinase 11 (Homo sapiens, UniProt Q15759); test: Inhibition of human recombinant GST-tagged p38beta-induced ATF2 phosphorylation
[19] = molecular target: T1, Mitogen-activated protein kinase 14; test: Inhibition of p38alpha at 1 uM relative to control
[20] = molecular target: T4, Mitogen-activated protein kinase 11; test: Inhibition of p38beta at 1 uM relative to control
[21] = molecular target: T5, Platelet-derived growth factor receptor beta (Homo sapiens, UniProt P09619); test: Inhibition of PDGFRbeta at 1 uM relative to control
[22] = molecular target: T2, Mast/stem cell growth factor receptor Kit; test: Inhibition of c-KIT at 1 uM relative to control
[23] = molecular target: T5, Platelet-derived growth factor receptor beta; test: Inhibition of PDGFRbeta

Chain of Cytochrome P450 2D6 (P10635 whole entry): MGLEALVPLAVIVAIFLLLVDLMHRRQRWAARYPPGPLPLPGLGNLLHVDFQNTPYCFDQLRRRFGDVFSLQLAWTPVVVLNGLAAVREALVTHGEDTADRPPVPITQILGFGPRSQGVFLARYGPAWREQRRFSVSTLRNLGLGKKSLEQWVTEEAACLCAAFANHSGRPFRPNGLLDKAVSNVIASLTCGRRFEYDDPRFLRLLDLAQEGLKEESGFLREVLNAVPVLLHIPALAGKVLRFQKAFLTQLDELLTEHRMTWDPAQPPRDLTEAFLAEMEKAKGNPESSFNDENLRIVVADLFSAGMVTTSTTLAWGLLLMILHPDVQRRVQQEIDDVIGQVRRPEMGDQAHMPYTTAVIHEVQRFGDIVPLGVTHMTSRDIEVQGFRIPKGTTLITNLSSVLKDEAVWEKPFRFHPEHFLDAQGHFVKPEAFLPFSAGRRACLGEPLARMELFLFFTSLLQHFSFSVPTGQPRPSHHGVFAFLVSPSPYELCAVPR
Chain of Cytochrome P450 3A4 (P08684 whole entry): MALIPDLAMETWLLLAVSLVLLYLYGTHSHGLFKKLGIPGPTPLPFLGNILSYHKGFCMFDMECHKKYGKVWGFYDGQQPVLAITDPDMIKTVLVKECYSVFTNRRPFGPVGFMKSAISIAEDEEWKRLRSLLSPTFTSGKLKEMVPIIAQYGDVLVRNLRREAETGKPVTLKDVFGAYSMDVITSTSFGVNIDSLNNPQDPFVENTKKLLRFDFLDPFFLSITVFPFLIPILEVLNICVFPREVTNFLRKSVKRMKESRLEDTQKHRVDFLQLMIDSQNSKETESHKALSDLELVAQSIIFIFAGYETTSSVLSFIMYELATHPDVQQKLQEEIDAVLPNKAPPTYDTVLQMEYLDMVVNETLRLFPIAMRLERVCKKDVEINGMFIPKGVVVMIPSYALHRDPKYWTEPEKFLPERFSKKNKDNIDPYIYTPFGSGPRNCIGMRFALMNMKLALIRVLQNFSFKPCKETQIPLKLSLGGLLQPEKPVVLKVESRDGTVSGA
T1 sequence (Q16539 whole entry): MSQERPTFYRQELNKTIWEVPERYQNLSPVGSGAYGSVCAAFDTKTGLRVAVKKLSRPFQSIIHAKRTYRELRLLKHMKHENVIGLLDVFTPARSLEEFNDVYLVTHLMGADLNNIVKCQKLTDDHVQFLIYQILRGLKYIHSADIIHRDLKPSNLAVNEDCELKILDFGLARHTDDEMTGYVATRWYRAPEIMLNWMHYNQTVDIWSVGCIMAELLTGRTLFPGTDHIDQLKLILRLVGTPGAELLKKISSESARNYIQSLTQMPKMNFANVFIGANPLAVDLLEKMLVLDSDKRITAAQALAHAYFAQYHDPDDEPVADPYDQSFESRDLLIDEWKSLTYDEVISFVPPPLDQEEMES
T2 sequence (P10721 whole entry): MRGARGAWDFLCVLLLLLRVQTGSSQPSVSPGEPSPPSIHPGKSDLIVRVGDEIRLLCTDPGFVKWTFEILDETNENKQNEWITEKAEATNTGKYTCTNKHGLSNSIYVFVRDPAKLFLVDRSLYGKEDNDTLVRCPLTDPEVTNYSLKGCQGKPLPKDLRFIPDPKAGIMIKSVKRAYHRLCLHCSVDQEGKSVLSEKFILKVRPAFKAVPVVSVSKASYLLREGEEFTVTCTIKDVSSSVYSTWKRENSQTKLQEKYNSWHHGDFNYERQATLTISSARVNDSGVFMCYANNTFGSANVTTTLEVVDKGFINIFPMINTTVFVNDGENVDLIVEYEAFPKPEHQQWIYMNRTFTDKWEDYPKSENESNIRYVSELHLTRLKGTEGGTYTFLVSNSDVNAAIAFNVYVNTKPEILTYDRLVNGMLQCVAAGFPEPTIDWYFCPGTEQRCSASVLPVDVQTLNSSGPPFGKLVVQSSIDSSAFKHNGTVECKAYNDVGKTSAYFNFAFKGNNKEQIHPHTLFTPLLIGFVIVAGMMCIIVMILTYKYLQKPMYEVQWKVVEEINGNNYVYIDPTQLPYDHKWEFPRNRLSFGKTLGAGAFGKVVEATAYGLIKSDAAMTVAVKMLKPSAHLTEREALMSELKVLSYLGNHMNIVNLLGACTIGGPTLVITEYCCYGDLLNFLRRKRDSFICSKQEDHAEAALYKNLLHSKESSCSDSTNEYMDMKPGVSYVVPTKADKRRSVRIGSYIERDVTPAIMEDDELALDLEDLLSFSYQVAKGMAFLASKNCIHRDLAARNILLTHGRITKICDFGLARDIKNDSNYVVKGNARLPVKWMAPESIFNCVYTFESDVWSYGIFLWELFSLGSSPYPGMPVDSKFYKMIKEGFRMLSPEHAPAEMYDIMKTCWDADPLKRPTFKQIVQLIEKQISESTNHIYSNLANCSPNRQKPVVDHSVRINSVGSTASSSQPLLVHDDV
T5 sequence (P09619 whole entry): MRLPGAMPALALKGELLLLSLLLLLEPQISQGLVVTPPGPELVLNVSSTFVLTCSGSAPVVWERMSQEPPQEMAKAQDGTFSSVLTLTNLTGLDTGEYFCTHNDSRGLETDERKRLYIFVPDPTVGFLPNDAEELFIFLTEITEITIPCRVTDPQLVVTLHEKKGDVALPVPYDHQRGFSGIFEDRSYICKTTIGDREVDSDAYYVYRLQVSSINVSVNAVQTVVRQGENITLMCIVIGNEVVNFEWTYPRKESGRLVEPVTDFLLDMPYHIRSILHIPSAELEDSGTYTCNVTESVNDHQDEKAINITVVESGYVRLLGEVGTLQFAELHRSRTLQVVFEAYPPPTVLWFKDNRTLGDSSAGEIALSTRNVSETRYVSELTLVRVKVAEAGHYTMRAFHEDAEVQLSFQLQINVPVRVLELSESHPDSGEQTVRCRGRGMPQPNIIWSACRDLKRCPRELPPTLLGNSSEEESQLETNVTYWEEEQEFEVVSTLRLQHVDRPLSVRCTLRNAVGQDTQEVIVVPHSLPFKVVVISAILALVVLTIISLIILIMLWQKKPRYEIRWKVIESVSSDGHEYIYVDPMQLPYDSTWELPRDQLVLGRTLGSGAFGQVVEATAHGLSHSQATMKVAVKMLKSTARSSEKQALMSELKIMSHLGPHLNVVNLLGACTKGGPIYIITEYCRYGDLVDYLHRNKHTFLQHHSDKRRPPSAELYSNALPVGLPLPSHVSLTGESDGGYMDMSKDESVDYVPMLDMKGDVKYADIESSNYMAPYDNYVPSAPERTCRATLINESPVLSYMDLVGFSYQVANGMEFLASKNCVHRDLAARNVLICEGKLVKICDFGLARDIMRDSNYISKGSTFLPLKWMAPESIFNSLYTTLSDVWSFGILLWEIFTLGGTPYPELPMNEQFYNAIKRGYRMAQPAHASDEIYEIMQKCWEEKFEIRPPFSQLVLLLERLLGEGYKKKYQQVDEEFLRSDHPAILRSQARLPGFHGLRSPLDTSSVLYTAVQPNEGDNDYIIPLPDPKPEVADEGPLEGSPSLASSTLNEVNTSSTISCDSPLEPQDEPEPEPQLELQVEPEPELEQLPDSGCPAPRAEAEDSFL
T4 sequence (Q15759 whole entry): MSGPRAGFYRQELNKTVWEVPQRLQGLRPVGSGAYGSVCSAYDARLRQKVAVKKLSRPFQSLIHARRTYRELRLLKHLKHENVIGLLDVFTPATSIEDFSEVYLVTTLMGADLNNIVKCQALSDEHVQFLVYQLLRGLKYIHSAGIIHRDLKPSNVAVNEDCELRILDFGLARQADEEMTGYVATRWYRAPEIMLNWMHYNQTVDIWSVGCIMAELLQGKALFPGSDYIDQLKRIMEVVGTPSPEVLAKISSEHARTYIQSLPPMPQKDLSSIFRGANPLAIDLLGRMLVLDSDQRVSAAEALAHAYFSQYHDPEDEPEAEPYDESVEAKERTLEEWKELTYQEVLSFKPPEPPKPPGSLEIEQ
Chain of Voltage-gated inwardly rectifying potassium channel KCNH2 (Q12809 whole entry): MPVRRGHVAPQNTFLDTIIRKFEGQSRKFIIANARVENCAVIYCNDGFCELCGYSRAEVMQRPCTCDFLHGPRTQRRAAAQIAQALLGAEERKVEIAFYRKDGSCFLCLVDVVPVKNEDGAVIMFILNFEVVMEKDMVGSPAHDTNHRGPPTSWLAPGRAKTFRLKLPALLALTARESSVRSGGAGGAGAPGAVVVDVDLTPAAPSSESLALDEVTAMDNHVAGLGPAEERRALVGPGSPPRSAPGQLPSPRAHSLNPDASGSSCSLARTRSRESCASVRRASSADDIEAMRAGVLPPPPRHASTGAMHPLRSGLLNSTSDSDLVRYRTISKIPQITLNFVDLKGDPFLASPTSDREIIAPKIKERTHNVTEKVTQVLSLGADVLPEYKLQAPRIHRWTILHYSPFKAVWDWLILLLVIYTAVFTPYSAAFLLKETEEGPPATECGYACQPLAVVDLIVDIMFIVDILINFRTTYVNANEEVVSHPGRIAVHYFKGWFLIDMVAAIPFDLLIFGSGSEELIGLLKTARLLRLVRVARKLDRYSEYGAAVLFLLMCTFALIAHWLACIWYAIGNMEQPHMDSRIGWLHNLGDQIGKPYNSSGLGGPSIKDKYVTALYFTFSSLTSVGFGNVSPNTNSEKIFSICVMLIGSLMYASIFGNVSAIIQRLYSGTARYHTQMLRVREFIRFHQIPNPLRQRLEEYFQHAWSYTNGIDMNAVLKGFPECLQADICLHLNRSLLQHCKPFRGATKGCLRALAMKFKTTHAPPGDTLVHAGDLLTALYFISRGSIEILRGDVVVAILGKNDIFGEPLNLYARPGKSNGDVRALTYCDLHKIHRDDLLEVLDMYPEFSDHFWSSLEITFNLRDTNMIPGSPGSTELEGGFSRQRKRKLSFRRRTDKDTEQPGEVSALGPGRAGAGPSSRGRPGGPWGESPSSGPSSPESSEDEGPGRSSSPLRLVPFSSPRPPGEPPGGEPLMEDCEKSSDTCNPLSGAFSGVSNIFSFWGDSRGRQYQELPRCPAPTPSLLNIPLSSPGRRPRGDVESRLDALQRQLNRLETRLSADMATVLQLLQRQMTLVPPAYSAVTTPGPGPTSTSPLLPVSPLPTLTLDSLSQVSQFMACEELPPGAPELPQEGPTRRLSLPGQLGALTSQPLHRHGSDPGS

SMILES: Cc1ccc2c(N)nsc2c1-c1ccc2c(N3CCOC[C@@H]3C)nncc2c1
Ki [1]: 2 nM
IC50 (THP-1): 29 nM
IC50 (Blood): 50 nM
IC50 (Cytochrome P450 3A4): 4000 nM

SMILES: Cc1ccccc1-c1nncc2cc(-c3c(C)ccc4c(NC5CC5)noc34)ccc12
Ki [1]: 0.4 nM
IC50 (THP-1): 0.4 nM
IC50 (Blood): 3.3 nM
IC50 (Cytochrome P450 3A4): 1800 nM
IC50 (Cytochrome P450 2D6): > 25000 nM

SMILES: CC(C)Nc1noc2c(-c3ccc4c(N5CCOC[C@@H]5C)nncc4c3)c(Cl)ccc12
Ki [1]: 0.4 nM
IC50 (THP-1): 3.6 nM
IC50 (Blood): 15 nM
IC50 (Cytochrome P450 3A4): 4500 nM

SMILES: Cc1ccc2c(NC3CC3)noc2c1-c1ccc2c(NC(C)C)nncc2c1
Ki [1]: 0.5 nM
IC50 (THP-1): 0.4 nM
IC50 (Blood): 0.7 nM
IC50 (Cytochrome P450 3A4): 5600 nM
IC50 (Cytochrome P450 2D6): > 25000 nM

SMILES: Cc1ccc2c(NC3CC3)noc2c1-c1ccc2c(N3CCOC[C@@H]3C)nncc2c1
Ki [1]: 0.7 nM
IC50 (THP-1): 0.6 nM
IC50 (Blood): 1.3 nM
IC50 (Cytochrome P450 3A4): 5600 nM
IC50 (Cytochrome P450 2D6): > 25000 nM

SMILES: Cc1ccc2c(N)n[nH]c2c1-c1ccc2c(N3CCOC[C@@H]3C)nncc2c1
Ki [1]: 16 nM
IC50 (THP-1): 120 nM
IC50 (Blood): 153 nM

SMILES: CNc1noc2c(-c3ccc4c(NC(C)C)nncc4c3)c(C)ccc12
Ki [1]: 0.5 nM
IC50 (THP-1): 0.7 nM
IC50 (Blood): 2.2 nM
IC50 (Cytochrome P450 3A4): > 25000 nM

SMILES: CNc1noc2c(-c3ccc4c(OC(C)C)nncc4c3)c(C)ccc12
Ki [1]: 0.4 nM
IC50 (THP-1): 0.7 nM
IC50 (Blood): 7 nM
IC50 (Cytochrome P450 3A4): > 25000 nM

SMILES: CC(=O)N1CCN(c2nncc3cc(-c4c(C)ccc5c(NC6CC6)noc45)ccc23)[C@@H](C)C1
Ki [1]: 0.8 nM
IC50 (THP-1): 0.8 nM
IC50 (Blood): 1.4 nM
IC50 (Cytochrome P450 2D6): > 25000 nM

SMILES: CNc1noc2c(-c3ccc4c(C(C)C)nncc4c3)c(C)ccc12
Ki [1]: 1.1 nM
IC50 (THP-1): 1.1 nM
IC50 (Blood): 3.4 nM
IC50 (Cytochrome P450 3A4): > 25000 nM

SMILES: CC[C@H](C)Nc1nncc2cc(-c3c(C)ccc4c(NC)noc34)ccc12
Ki [1]: 0.2 nM
IC50 (THP-1): 1.3 nM
IC50 (Blood): 2.1 nM
IC50 (Cytochrome P450 3A4): > 25000 nM

Continued, in another order:

Ki [1]: 0.2 nM
IC50 (THP-1): 1.3 nM
IC50 (Blood): 3.3 nM
IC50 (Cytochrome P450 3A4): 6000 nM
SMILES: CNc1noc2c(-c3ccc4c(N5CCOC[C@@H]5C)nncc4c3)c(Cl)ccc12

Ki [1]: 0.3 nM
IC50 (THP-1): 0.4 nM
IC50 (Blood): 2 nM
IC50 (Cytochrome P450 3A4): 10000 nM
SMILES: CCNc1noc2c(-c3ccc4c(N5CCOC[C@@H]5C)nncc4c3)c(C)ccc12

Ki [1]: 0.3 nM
IC50 (THP-1): 1 nM
IC50 (Blood): 4.5 nM
IC50 (Cytochrome P450 3A4): > 25000 nM
SMILES: CNc1noc2c(-c3ccc4c(N5CCOC[C@H]5C)nncc4c3)c(C)ccc12

Ki [1]: 0.6 nM
IC50 (THP-1): 0.7 nM
IC50 (Blood): 2 nM
IC50 (Cytochrome P450 3A4): > 25000 nM
SMILES: CC(=O)Nc1noc2c(-c3ccc4c(N5CCOC[C@@H]5C)nncc4c3)c(C)ccc12

IC50 [2]: 1600 nM
Activity [3]: Not Active
AUC (Rattus norvegicus [6]): 0.0224 µM·h
Cmax (Rattus norvegicus [7]): 7 nM
concentration at 24 h [8]: 0.3 nM
Ki [1]: 0.4 nM
IC50 (THP-1): 0.4 nM
IC50 (Blood): 3.3 nM
IC50 (Cytochrome P450 3A4): > 25000 nM
Vd [9]: 2.4 L/kg
half-life [10]: 2.8 h
Tmax [11]: 1.7 h
Cmax (Rattus norvegicus [12]): 1040 ng/mL
F (Rattus norvegicus [13]): 67%
fraction unbound [14]: 0.1
fraction unbound [15]: 0.08
Stability (Liver microsomes [16]): 120 µL/min
Stability (Liver microsomes [17]): 132 µL/min
Ki [18]: 1.8 nM
inhibition [19]: < 50%
inhibition [20]: < 50%
inhibition [21]: < 50%
inhibition [22]: < 50%
IC50 [23]: 830 nM
SMILES: CNc1noc2c(-c3ccc4c(N5CCOC[C@@H]5C)nncc4c3)c(C)ccc12
IC50 [4]: 13000 nM
Activity (Rattus norvegicus [5]): Dose-dependent effect
ED50 (Rattus norvegicus [5]; 168 h): 0.05 mg/kg

Ki [1]: 0.3 nM
IC50 (THP-1): 3.6 nM
IC50 (Blood): 5.2 nM
IC50 (Cytochrome P450 3A4): 12000 nM
SMILES: Cc1ccc2c(N)noc2c1-c1ccc2c(N3CCOC[C@@H]3C)nncc2c1
